Activity calls are given as the source filed them. No cut-off for these calls is given here.
Assays:
[1] = species: Mus musculus; assay: animal or person; settings: Ear, po, read-out: INH
[2] = Dissociation constant, pKa of the compound; format: physicochemical
[3] = Partition coefficient, log D of the compound at pH 7.4; format: physicochemical; settings: octanol/water
[4] = Intrinsic aqueous solubility of the compound; format: physicochemical; settings: read-out: Intrinsic_solubility
How it was run: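 Determined on a Gemini Profiler by potentiometric titration (Avdeef–Bucher method), which also gave pKa; logD at pH 7.4.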

[5] = tested on: Mus musculus; assay: Analgesic activity in mouse assessed as inhibition of acetic acid-induced writhing at 70 mg/kg, ig administered 1 hr before acetic acid challenge measured after 15 mins; format: functional; settings: po, route intragastric
How it was run: (§1)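 Mice dosed by gavage with compound suspended in 0.5% CMC-Na; the model group got vehicle only. 1 h later, 0.7% acetic acid in saline was injected i.p. at 0.1 ml/10 g body weight. Writhes were counted 15 min after the stimulus. Results are mean ± SEM, n = 8.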

[6] = tested on: Mus musculus; assay: Analgesic activity in mouse assessed as increase in tail-curl latency time at 100 mg/kg, ig measured after 60 mins by tail-immersion test; format: functional, organism-based; set-up: dose 100 mg/kg
How it was run: (§2)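 Mice dosed by gavage with 100 mg/kg suspended in 0.5% CMC-Na. Tail-curl latency in the tail-immersion test was recorded before dosing and at 30, 60, 90 and 120 min afterward. Results are given as mean ± SEM (n = 8), with one-way ANOVA against control.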

[7] = tested on: Mus musculus; assay: Antiinflammatory activity in mouse assessed as xylene-induced ear swollen extent at 100 mg/kg, ig administered 90 mins prior to xylene challenge measured after 30 mins (reference value: 132.8 +/-16.3%); format: functional; settings: route intragastric
How it was run: (§3)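 Mice were given compound by gavage as a suspension in 0.5% CMC-Na; the vehicle group got 0.5% CMC-Na. 90 min later, 25 µl xylene was applied to both surfaces of the right ear, with the left ear as control. Mice were killed 30 min later. 8 mm punches were taken from both ears and weighed, and swelling was expressed relative to the left ear weight. Results are mean ± SEM, n = 8.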

[8] = tested on: Mus musculus; assay: Antiinflammatory activity in mouse assessed as inhibition of xylene-induced ear swelling at 100 mg/kg, ig administered 90 mins prior to xylene challenge measured after 30 mins; format: functional; settings: po, route intragastric
How it was run: as §3

[9] = tested on: Mus musculus; assay: Analgesic activity in mouse assessed as increase in tail-curl latency time at 100 mg/kg, ig measured after 30 to 90 mins by tail-immersion test; format: functional, organism-based; set-up: dose 100 mg/kg
How it was run: as §2

[10] = tested on: Mus musculus; assay: Analgesic activity in mouse assessed as increase in tail-curl latency time at 100 mg/kg, ig measured after 90 mins by tail-immersion test; format: functional, organism-based; set-up: dose 100 mg/kg
How it was run: as §2

[11] = tested on: Mus musculus; assay: Analgesic activity in mouse assessed as inhibition of acetic acid-induced writhing at 200 mg/kg, ig administered 1 hr before acetic acid challenge measured after 15 mins; format: functional; settings: po, route intragastric
How it was run: as §1

[12] = Equilibrium solubility of the compound by classical saturation shake flask method; format: physicochemical
How it was run: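 Equilibrium solubility measured by the classical saturation shake-flask method.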

[13] = tested on: Mus musculus; assay: Analgesic activity in mouse assessed as increase in tail-curl latency time at 100 mg/kg, ig measured after 30 to 120 mins by tail-immersion test; format: functional, organism-based; set-up: dose 100 mg/kg
How it was run: as §2

SMILES	inhibition in vivo at 150 mg/kg [1]	pKa [2]	logD [3]	solubility [4]	inhibition in vivo at 70 mg/kg [5]	Activity [6]	Ear swelling extent [7]	inhibition in vivo at 100 mg/kg [8]	Activity [9]	Activity [10]	inhibition in vivo at 200 mg/kg [11]	solubility thermodynamic [12]	Activity [13]
COc1ccc2cc([C@H](C)C(=O)O)ccc2c1 [NAPROXEN]	36.6%												
CC1(C)O[C@H]2CC(=O)OC[C@]23[C@H]2CC[C@]4(C)C(=CC(=O)O[C@H]4c4ccoc4)[C@]2(C)/C(=N\OCCN2CCOCC2)C[C@@H]13.Cl		6.84	2.52	2100 µg/mL	50%	Active	96.1%	27.6%					
CC1(C)O[C@H]2CC(=O)OC[C@]23[C@H]2CC[C@@]4(C)[C@H](c5ccoc5)OC(=O)[C@H]5O[C@]54[C@]2(C)/C(=N\OCCN2CCOCC2)C[C@@H]13.Cl		6.11	2.45	4500 µg/mL	58%		62.4%	53%	Active				
CCN(CC)CCO/N=C1/C[C@H]2C(C)(C)O[C@H]3CC(=O)OC[C@]32[C@H]2CC[C@@]3(C)[C@H](c4ccoc4)OC(=O)[C@H]4O[C@]43[C@]12C.Cl		9.17	0.26	14500 µg/mL	80%		32.6%	75.5%	Active	Active			
CC1(C)O[C@H]2CC(=O)OC[C@]23[C@H]2CC[C@@]4(C)[C@H](c5ccoc5)OC(=O)[C@H]5O[C@]54[C@]2(C)/C(=N\OCCN2CCCCC2)C[C@@H]13.Cl		8.87	0.44	25300 µg/mL	70.5%	Active	60.1%	54.8%	Active				
CN(C)CCCO/N=C1/C[C@H]2C(C)(C)O[C@H]3CC(=O)OC[C@]32[C@H]2CC[C@]3(C)C(=CC(=O)O[C@H]3c3ccoc3)[C@]12C.Cl		9.39	0.19	9400 µg/mL	60.7%	Active	97.8%	26.4%					
CC(=O)Oc1ccccc1C(=O)O [ASPIRIN]											71.8%		
CC1(C)O[C@H]2CC(=O)OC[C@]23[C@H]2CC[C@]4(C)C(=CC(=O)O[C@H]4c4ccoc4)[C@]2(C)/C(=N\OCCN2CCCCC2)C[C@@H]13.Cl		8.52	0.81	19800 µg/mL	44.3%	Active	99.1%	25.4%					
CC1(C)O[C@H]2CC(=O)OC[C@@]23[C@H]1CC(=O)[C@@]1(C)C2=CC(=O)O[C@H](c4ccoc4)[C@]2(C)CC[C@@H]13 [DESOXYLIMONIN]					24.6%		111.7%	15.9%				< 5 µg/mL	inactive
CCN(CC)CCO/N=C1/C[C@H]2C(C)(C)O[C@H]3CC(=O)OC[C@]32[C@H]2CC[C@]3(C)C(=CC(=O)O[C@H]3c3ccoc3)[C@]12C.Cl		9.49	0.57	1900 µg/mL	33.2%	Active	108.2%	18.4%					
CN(C)CCO/N=C1/C[C@H]2C(C)(C)O[C@H]3CC(=O)OC[C@]32[C@H]2CC[C@@]3(C)[C@H](c4ccoc4)OC(=O)[C@H]4O[C@]43[C@]12C.Cl		8.78	0.59	17800 µg/mL	68.6%		72.4%	45.5%	Active				
CC1(C)O[C@H]2CC(=O)OC[C@]23[C@H]2CC[C@@]4(C)[C@H](c5ccoc5)OC(=O)[C@H]5O[C@]54[C@]2(C)C(=O)C[C@@H]13 [LIMONIN]					45.9%		89.3%	32.7%				< 5 µg/mL	
CN(C)CCCO/N=C1/C[C@H]2C(C)(C)O[C@H]3CC(=O)OC[C@]32[C@H]2CC[C@@]3(C)[C@H](c4ccoc4)OC(=O)[C@H]4O[C@]43[C@]12C.Cl		9.28	0.37	9600 µg/mL	64.1%		71.6%	46.1%	Active				
CN(C)CCO/N=C1/C[C@H]2C(C)(C)O[C@H]3CC(=O)OC[C@]32[C@H]2CC[C@]3(C)C(=CC(=O)O[C@H]3c3ccoc3)[C@]12C.Cl		8.88	0.32	28900 µg/mL	30%	Active	100.2%	24.6%					

Source: ChEMBL document CHEMBL3232842, “Synthesis and pharmacological evaluation of novel limonin derivatives as anti-inflammatory and analgesic agents with high water solubility” (Bioorg Med Chem Lett, 2014)
